Compound activity from PubChem.
Insulin prom up = MIN6 insulin promoter up-regulation; MIN6 insulin promoter-GFP reporter, high-content imaging; stronger effect = higher value; z-score at 5 µM; 190,000 tested, 0.3% active; AID 1625;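 active = z-score above 3 at 5 µM with at least 500 cells counted in the well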
Hsp70 act = transcriptional activators of Hsp70 | HeLa Hsp70 promoter luciferase reporter, luminescence; scaled: vehicle 0, proteasome-inhibitor control 100% | activation, % at 10 µM | 200,000 tested, 0.04% active;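 active = activation above the mean across all tested compounds plus 3 SD, cutoff set per campaign, cut at about 5.5% in these data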;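 also: 100% = MG132 at 30 µM as the positive control and 0% = DMSO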
Wee1 degr inh = blocks degradation of human Wee1 kinase | reporter increase, % at 5 µM | HeLa Luc-Wee1K328M stability, luciferase luminescence; 100% = proteasome inhibitor MG132 effect | 220,000 tested, 1.2% active;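 active = activation above the mean of all tested compounds plus 3 SD, set per screening run, cut at about 8.8% in these data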;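 also: cells exposed to compound for 20 h before luminescence read; 0% = DMSO alone and 100% = MG132 at 30 µM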
MDM2 E3 inh = Mdm2 E3 ligase (human) inhibition | Q00987 | cell-based MDM2 ubiquitination luciferase reporter, 2 h; 0 = plate control, 100 = twice control, blank-subtracted | signal enhancement, % at 5 µM | 210,000 tested, 0.11% active;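 active = signal enhancement of 30% or more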;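 also: luminescence tracks abundance of the self-degrading MDM2-luciferase fusion protein; higher signal means inhibition of MDM2 E3 ligase activity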
Target sequence (Q00987 whole entry, looked up, the tested form may be a part): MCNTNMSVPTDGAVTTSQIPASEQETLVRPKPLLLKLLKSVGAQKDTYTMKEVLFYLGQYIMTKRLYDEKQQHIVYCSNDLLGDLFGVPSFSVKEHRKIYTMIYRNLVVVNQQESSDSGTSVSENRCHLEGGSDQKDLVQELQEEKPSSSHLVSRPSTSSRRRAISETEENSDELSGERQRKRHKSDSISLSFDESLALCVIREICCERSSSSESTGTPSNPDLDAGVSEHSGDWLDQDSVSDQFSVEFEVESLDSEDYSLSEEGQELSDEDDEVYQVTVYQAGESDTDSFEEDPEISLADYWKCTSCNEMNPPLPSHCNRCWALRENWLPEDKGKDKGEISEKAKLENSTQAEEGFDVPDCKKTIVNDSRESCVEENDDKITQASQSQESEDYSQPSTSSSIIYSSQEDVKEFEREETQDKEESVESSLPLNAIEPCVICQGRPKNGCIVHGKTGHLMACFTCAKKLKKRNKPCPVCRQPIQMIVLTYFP
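Assay system: stable mammalian line carrying autodegrading MDM2–luciferase fusion reporter; amount: 2000 cells seeded into each well; buffer or medium: DMEM; benchmarks: plate control and blank wells; signal: luciferase luminescence; timing: 2 h compound exposure at 37 °C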
RBBP9 inhibitor = human RBBP9 hydrolase inhibition; O75884; recombinant RBBP9, FP-Rh probe fluorescence polarization; inhibition, % at 7.94 µM; 220,000 tested, 0.2% active;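 active = inhibition above the campaign mean of all tested compounds plus 3 SD, cut at about 14% in these data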;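 also: plate controls were DMSO wells with RBBP9 for no effect and wells lacking RBBP9 protein for full effect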
Target sequence (O75884 whole entry, looked up): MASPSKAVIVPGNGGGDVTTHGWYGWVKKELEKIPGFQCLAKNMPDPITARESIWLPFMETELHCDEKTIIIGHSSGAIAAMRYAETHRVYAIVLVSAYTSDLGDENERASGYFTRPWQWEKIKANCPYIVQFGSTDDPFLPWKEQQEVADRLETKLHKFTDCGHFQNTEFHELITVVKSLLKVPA
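Measured by – fluorescence polarization · Test system – RBBP9 protein · Input – 2.5 µM RBBP9 dispensing solution, before mixing · Measure – percent inhibition from mP, scaled between DMSO and no-protein wells · Benchmarks – DMSO-treated enzyme wells and wells lacking RBBP9 · Times – preincubation 30 min plus labeling 45 min at 25 °C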
INS promoter inh = TRM-6 insulin promoter activity inhibition | TRM-6 cells (human fetal islet line), insulin promoter-eGFP reporter, imaging; reporter expression induced with tamoxifen | inhibition, % at 2 µM | 130,000 tested, 0.9% active | AID 1273;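 active = inhibition above the mean plus 3 SD, with well images judged a real hit on visual review, cut at about 60% in these data, passing the limit was not always enough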
RBBP9 confirm = human RBBP9 inhibition, confirmation; shares compounds with RBBP9 inhibitor; recombinant RBBP9, FP-Rh probe fluorescence polarization; inhibition, % at 7.94 µM; 410 tested, 36% active; AID 1537;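 active = inhibition above the hit cutoff derived for the primary screen, cut at about 15% in these data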;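 also: 0% = RBBP9 with DMSO and 100% = wells lacking RBBP9 protein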
The depositor's hits bear a star; i = inactive; ? = inconclusive; / = no result shown. Compounds with a hit are over-represented: about 2.2% of the library has one in this group of screens.

SMILES	Insulin prom up	Hsp70 act	Wee1 degr inh	MDM2 E3 inh	RBBP9 inhibitor	INS promoter inh	RBBP9 confirm
CCCNC(=O)CSc1nc2ccc(OCC)cc2s1	0.2	-0.4	-1.1	-8.8	-9.1	-50.0	/
Cc1ccc(S(=O)(=O)c2cc(C#N)c(=O)[nH]c2N)cc1	/	-0.3	1.3	-16.7	-3.5	28.1	/
CC1CCCC(C)N1C(=O)COC(=O)C(Cc1ccccc1)NC(=O)c1cccs1 (stereo not given)	1.13	-0.3	4.3	/	16.1*	-158.1	0.2
Cc1c(Br)c(O)c(Br)c2sc(=O)oc12	-0.11	/	-2.5	-8.0	24.6*	/	38.0*
C=CCN(CC=C)Cc1c(O)ccc2c1oc(=O)c1ccccc12	/	-0.3	0.5	/	24.8*	/	4.7
Cc1cc(C(=O)NC2=NCCS2)cs1	/	0.0	1.8	-29.3	-4.0	37.9	/
CSC1=C(C#N)C(=O)NC(c2ccccc2O)S1 (stereo not given)	0	/	0.5	-10.2	1.1	/	/
O=C1c2cc([N+](=O)[O-])cc3cc([N+](=O)[O-])cc(c23)C(=O)N1c1ccccn1	-0.34	-0.2	0.3	/	15.2*	-119.3	10.2
COc1ccc(C(C)=O)cc1COc1nc(C)nc2ccccc12	-0.2	-0.2	6.3	-16.2	-8.5	/	/
COc1ccc(CCNC(=O)c2ccc(SC)cc2OC)cc1	0.01	-0.1	4.5	-10.1	-1.7	/	/
Oc1ccc(-c2csc(Nc3ncccn3)n2)cc1O	-0.35	0.8	0.2	-9.7	19.5*	/	40.1*
CC(C(=O)OCc1nnc(-c2ccccc2)o1)N1C(=O)C2CCCCC2C1=O (stereo not given)	0.63	-0.2	-2.1	-39.0	-10.7	-14.3	/
CCc1cc(/C(Cc2csc(C)n2)=N/O)c(O)cc1O	-0.31	-0.2	3.0	-19.1	30.8*	-40.6	22.4*
CC(=O)N1N=C(c2ccc(C)o2)CC1c1ccc(Br)cc1 (stereo not given)	-0.45	-0.1	4.8	-14.5	-1.9	/	/
COc1ccc(NC(=O)N2CCC(CO)(CC3CCCCO3)CC2)c(OC)c1 (stereo not given)	0.5	/	-0.8	-2.8	-10.2	/	/
CCCN1C(=O)S/C(=C/c2ccc(N3CCOCC3)o2)C1=O	/	/	3.8	-6.8	14.5*	/	2.4
Cc1cc(C)nc(/N=C2\NC(=O)CC(C(=O)O)N2c2ccc(C)c(C)c2)n1 (stereo not given)	-0.28	-0.3	2.2	-10.6	-6.1	/	/
CC(C)(C)C(=O)Cn1ncc(Cl)c(Cl)c1=O	?	0.0	0.7	-24.9	-6.0	i	/
O=C(O)CN1CCN(Cc2ccccc2Cl)C1=O	/	-0.1	4.7	/	15.6*	44.4	2.3
Cc1noc(N)c1C1(O)C(=O)N(C(C)C)c2ccccc21 (stereo not given)	0	-0.2	1.5	-18.6	15.9*	35.7	9.7
COc1ccc(OC)c(CCNC(=O)Cn2cccc2C(=O)c2ccccc2C)c1	-0.92	-0.2	1.4	-19.8	15.2*	-21.4	-0.5
COc1cnc(-c2ccccc2)nc1Oc1ccc(Cl)cc1C	1.72	0.1	3.8	-13.3	-13.0	/	/
O=[N+]([O-])c1ccc(Cl)c(C2Nc3cccc4cccc(c34)N2)c1	-0.4	-0.2	5.2	-0.6	35.3*	/	36.6*
CCOc1ccc(-c2cc(N3C(=O)Nc4ccccc4N3O)on2)cc1	-0.37	0.0	4.2	-16.0	16.2*	50.0	4.1
C=CCN1C(=O)C(C)NC1=S (stereo not given)	0.42	/	1.0	-16.9	21.8*	/	-0.7
SMILES	Insulin prom up	Hsp70 act	Wee1 degr inh	MDM2 E3 inh	RBBP9 inhibitor	INS promoter inh	RBBP9 confirm
CC1(C)CC(=O)C(C=NCCN2CCN(C(=O)c3ccccc3)CC2)=C(O)C1	0	0.0	-1.0	3.0	-7.4	54.5	/
Cc1c(O)c2c3c(cccc3c1O)C(=O)N(c1ccccc1)C2=O	0.07	-0.5	-0.6	-2.0	-0.2	21.4	/
CCN1CCN(C(=O)C2(NC(=O)Nc3ccccc3Cl)CCCCC2)CC1	/	-0.1	1.9	-11.0	15.7*	15.4	2.0
COc1cc(-c2ccc(Nc3ccccc3C(=O)O)c(OC)c2)ccc1Nc1ccccc1C(=O)O	-0.16	/	0.8	-12.3	24.3*	/	45.6*
CCOC(=O)c1c(C)[nH]c(N=Nc2ccccc2)c1C	-1.01	0.2	5.3	/	14.9*	10.7	6.3
O=C(c1cc2c(s1)CCCC2)n1cccn1	-0.51	0.1	-1.9	-5.1	42.2*	-290.7	10.9
Cc1c(O)ccc(/C(Cc2ccc3ccccc3n2)=N\O)c1O	-0.32	0.2	0.5	-20.5	40.8*	2.3	46.7*
COc1cccc(CNc2ccc(N3CCCCC3)cc2)c1OC	/	-0.5	0.1	-17.1	14.4*	-46.1	17.1*
CC(=O)Nc1ccc(OCC[n+]2cccc(C(N)=O)c2)cc1	-0.78	-0.1	-2.7	-12.6	14.4*	/	8.2
Cc1cc(O)ccc1NC(=O)CCN1C(=O)c2ccc([N+](=O)[O-])cc2C1=O	0.57	-0.3	-1.3	-4.8	-5.2	-3.6	/
O=C(Nc1cc(S(=O)(=O)N2CCOCC2)ccc1N1CCOCC1)c1ccc(Cl)nc1	-0.8	/	2.5	/	-2.5	/	/
C=CCn1c(Cc2csc(N)n2)nnc1SCc1ccc(C(=O)OC)cc1	0.18	-0.1	2.8	5.5	-5.0	/	/
O=C(O)c1ccccc1NSc1ccccc1[N+](=O)[O-]	/	-0.3	-0.7	4.8	-10.0	/	/
CCN(CC)c1cccc(OC2=NS(=O)(=O)c3ccccc32)c1	0.98	-0.2	-1.9	-5.9	18.8*	/	16.0*
CCCc1nnc(NC(=O)CN2CCN(C)CC2)s1	0.24	-0.4	0.9	0.0	16.7*	21.4	4.5
COc1ccc(C=O)cc1Cn1c(C)cc(C)c(C#N)c1=O	/	0.0	-1.2	1.9	-3.3	-5.0	/
NC(=O)c1ccc(OCC(F)(F)F)nc1	-0.56	/	2.8	-7.8	-8.1	/	/
O=C(Oc1ccc(C(=S)N2CCC(O)CC2)cc1)c1ccc(Cl)cc1	0.99	0.2	5.3	-19.6	19.7*	/	29.0*
COC(=O)c1nnn(-c2nonc2N)c1COc1ccc(C=O)cc1OC	0.5	-0.3	0.4	-4.3	3.4	/	/
N#CCc1cnc2ccccc2n1	0.19	/	-0.5	-4.1	16.4*	/	1.7
O=C(CCS(=O)(=O)c1ccc(Br)s1)Nc1ccccc1Br	-0.53	0.5	-2.9	-4.1	0.1	14.3	/
O=C(NCCCN1CCN(c2cccc(Cl)c2)CC1)C1CCC(=O)N1Cc1ccccc1Cl (stereo not given)	-1.94	-0.4	-0.2	-14.1	8.4	/	/
O=C(Cn1nnc(-c2ccccc2Cl)n1)N/N=C/c1ccc(-c2cccc(Cl)c2)o1	-0.04	-0.3	3.0	/	-6.8	35.7	/
